Assays:
[1] = biological target: Serine/threonine-protein kinase pim-1 (Homo sapiens) (UniProt P11309); experiment: Inhibition of PIM1 at 5 to 10 uM
[2] = biological target: PI3-kinase p110-delta/p85-alpha (Homo sapiens, UniProt O00329); experiment: Inhibition of human PI3K p110delta/p85alpha; type: protein-complex assay; conditions: read-out: Ki(app)
[3] = biological target: Insulin receptor (Homo sapiens) (UniProt P06213); experiment: Inhibition of INS-R at 5 to 10 uM
[4] = biological target: Phosphatidylinositol 4,5-bisphosphate 3-kinase catalytic subunit gamma isoform (Homo sapiens, UniProt P48736); experiment: Inhibition of human PI3K p110gamma; conditions: read-out: Ki(app)
Phosphatidylinositol 4,5-bisphosphate 3-kinase catalytic subunit gamma isoform, sequence (P48736 whole entry, canonical isoform): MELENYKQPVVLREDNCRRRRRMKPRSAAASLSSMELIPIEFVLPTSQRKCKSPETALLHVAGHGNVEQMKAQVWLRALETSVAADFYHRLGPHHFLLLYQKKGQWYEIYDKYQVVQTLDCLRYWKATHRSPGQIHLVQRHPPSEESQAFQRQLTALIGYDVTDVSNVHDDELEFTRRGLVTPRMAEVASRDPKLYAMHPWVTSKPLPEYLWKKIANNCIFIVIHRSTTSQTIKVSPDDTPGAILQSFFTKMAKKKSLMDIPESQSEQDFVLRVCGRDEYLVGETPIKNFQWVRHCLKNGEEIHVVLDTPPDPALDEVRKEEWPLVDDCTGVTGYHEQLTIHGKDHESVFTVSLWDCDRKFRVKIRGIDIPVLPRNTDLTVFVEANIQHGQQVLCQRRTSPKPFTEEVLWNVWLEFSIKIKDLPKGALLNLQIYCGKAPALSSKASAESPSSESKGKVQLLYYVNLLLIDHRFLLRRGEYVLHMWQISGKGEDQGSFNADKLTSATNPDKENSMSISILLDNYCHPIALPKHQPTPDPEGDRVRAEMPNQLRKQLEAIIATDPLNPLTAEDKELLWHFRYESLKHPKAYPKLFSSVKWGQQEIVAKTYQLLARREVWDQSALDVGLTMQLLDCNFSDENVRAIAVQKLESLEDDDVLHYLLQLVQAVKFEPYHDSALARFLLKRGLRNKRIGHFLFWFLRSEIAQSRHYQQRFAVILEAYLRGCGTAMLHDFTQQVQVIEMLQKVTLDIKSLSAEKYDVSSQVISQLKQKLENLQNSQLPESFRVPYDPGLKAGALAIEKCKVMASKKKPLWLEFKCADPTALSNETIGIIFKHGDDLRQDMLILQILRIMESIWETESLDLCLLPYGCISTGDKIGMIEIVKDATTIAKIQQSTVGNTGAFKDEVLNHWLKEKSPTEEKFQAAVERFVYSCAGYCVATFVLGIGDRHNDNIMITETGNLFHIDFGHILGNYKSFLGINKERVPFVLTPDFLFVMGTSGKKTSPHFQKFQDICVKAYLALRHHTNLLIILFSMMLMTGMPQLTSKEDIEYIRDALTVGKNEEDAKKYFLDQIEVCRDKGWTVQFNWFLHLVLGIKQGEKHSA

Homo sapiens = species on record: Homo sapiens; experiment: Selectivity ratio of Kiapp for human PI3K p110alpha/p85alpha to Kiapp for human PI3K p110delta/p85alpha
[5] = biological target: Fibroblast growth factor receptor 1 (Homo sapiens) (UniProt P11362); experiment: Inhibition of FGF-R1 at 5 to 10 uM
[6] = biological target: Receptor-type tyrosine-protein kinase FLT3 (Homo sapiens) (UniProt P36888); experiment: Inhibition of FLT3 at 5 to 10 uM
Receptor-type tyrosine-protein kinase FLT3 (Homo sapiens), sequence (P36888 whole entry): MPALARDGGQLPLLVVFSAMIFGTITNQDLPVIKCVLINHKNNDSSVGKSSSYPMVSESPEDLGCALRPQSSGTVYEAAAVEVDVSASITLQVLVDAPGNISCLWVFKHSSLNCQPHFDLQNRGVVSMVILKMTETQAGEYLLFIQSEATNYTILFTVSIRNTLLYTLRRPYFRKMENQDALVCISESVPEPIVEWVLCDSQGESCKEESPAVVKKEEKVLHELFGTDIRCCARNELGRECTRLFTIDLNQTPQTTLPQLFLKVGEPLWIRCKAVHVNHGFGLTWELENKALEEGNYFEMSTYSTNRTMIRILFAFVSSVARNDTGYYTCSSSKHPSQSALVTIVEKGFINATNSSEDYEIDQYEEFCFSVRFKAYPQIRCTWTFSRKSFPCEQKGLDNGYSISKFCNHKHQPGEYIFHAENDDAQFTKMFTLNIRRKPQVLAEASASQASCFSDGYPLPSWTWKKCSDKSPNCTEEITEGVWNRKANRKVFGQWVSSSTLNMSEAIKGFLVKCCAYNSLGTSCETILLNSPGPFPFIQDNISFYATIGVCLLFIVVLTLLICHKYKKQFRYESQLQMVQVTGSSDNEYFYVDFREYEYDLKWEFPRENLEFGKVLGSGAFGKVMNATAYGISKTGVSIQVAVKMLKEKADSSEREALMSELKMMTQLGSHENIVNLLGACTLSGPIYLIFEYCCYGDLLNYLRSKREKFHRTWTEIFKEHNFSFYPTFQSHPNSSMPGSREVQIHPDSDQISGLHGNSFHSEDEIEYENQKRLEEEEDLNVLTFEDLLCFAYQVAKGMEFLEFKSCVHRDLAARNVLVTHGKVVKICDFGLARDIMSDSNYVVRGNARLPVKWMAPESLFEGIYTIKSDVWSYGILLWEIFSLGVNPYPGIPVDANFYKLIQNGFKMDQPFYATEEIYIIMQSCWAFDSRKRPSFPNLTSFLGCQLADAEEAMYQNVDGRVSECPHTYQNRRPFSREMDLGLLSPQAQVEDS

[7] = biological target: Serine/threonine-protein kinase PAK 1 (Homo sapiens) (UniProt Q13153); experiment: Inhibition of PAK1 at 5 to 10 uM
PI3K p110 beta/p85 alpha = PI3K p110 beta/p85 alpha (Homo sapiens, UniProt P42338); experiment: Inhibition of human PI3K p110beta/p85alpha; type: protein-complex assay; conditions: read-out: Ki(app)
CYP2C9 = CYP2C9 (Homo sapiens, UniProt P11712); experiment: Inhibition of CYP2C9 at 10 uM; type: ADME
How it was run: (§1)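 CYP isoform panel (1A2, 2C9, 2C19, 2D6, 3A4); percent inhibition recorded at 10 µM test compound; run in duplicate by an outside contractor.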

[8] = biological target: Mast/stem cell growth factor receptor Kit (Homo sapiens) (UniProt P10721); experiment: Inhibition of KIT at 5 to 10 uM
Mast/stem cell growth factor receptor Kit (Homo sapiens), sequence (P10721 whole entry): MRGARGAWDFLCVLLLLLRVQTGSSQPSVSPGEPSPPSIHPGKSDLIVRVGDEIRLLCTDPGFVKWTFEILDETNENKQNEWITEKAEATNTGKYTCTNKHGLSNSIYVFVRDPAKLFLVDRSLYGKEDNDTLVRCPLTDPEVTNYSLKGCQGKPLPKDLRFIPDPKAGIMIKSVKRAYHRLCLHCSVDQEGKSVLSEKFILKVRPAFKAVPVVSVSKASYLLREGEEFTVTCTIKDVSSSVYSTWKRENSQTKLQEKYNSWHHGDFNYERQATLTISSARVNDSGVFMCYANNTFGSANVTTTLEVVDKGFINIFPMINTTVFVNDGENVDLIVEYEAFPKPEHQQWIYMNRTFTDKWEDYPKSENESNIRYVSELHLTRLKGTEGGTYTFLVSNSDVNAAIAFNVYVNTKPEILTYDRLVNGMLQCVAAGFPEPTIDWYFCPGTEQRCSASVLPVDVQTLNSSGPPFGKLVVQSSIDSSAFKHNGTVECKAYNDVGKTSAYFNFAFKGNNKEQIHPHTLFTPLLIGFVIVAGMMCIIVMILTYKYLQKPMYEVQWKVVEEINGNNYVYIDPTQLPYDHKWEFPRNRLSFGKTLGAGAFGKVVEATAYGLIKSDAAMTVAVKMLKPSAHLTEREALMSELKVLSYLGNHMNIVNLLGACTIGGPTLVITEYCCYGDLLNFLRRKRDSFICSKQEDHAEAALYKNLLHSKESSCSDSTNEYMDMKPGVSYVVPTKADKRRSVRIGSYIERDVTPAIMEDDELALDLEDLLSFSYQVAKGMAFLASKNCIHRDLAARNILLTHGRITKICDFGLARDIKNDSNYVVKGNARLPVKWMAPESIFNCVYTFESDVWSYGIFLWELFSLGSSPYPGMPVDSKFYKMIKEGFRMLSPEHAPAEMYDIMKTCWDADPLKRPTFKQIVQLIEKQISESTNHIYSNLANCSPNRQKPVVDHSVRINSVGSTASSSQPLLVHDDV

[9] = biological target: T1, PI3-kinase p110-alpha/p85-alpha (Homo sapiens, UniProt P42336); experiment: Inhibition of PI3K p110alpha/p85alpha; type: protein-complex assay
T1 sequence (P27986 whole entry): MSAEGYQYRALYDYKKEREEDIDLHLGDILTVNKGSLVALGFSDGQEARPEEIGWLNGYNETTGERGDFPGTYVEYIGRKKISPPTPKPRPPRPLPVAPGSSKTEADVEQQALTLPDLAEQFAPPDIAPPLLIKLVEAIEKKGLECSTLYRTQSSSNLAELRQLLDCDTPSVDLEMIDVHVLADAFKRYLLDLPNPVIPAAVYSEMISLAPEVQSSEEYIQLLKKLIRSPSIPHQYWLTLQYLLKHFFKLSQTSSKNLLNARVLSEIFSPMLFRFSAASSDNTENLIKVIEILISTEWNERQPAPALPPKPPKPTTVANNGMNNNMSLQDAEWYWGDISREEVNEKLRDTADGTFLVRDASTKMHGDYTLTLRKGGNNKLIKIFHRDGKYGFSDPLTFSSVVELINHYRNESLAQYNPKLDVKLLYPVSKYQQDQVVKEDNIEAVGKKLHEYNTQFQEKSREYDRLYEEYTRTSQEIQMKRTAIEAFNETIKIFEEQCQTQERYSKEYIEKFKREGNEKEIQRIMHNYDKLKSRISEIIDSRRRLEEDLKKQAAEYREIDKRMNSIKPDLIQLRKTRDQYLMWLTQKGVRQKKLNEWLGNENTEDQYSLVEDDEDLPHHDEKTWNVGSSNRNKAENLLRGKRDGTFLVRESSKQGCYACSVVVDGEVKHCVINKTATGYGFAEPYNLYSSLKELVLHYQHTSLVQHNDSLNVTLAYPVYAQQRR
T1 sequence (P42336 whole entry): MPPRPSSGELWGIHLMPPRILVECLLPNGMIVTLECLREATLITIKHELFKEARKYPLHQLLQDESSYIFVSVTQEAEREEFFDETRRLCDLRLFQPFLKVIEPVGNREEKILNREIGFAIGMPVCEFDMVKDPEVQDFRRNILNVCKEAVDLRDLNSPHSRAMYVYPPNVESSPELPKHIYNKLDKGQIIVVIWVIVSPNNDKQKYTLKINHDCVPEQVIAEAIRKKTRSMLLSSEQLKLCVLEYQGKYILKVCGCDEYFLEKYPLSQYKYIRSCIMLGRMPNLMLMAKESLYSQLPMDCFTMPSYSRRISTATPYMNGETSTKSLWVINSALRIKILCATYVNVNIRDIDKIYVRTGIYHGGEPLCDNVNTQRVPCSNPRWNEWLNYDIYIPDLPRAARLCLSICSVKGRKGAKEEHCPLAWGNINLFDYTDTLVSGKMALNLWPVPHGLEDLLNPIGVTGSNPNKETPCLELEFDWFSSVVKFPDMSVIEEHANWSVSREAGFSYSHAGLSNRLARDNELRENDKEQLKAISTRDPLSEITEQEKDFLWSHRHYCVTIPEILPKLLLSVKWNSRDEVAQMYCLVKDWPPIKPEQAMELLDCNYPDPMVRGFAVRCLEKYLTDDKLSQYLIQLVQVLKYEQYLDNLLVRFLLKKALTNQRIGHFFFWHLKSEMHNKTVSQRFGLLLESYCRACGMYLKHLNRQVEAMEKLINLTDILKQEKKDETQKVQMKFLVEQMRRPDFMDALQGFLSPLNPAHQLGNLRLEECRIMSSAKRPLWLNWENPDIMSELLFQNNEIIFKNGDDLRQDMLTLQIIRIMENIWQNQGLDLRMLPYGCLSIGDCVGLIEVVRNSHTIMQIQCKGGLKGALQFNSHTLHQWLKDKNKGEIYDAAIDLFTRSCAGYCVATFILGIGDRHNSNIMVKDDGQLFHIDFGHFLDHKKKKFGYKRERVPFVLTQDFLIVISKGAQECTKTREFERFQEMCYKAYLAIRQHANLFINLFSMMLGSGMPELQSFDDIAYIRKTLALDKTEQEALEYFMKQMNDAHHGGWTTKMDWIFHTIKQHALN
How it was run: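 Biochemical kinase assay following the kit manufacturer's protocol with a modified kinase buffer (50 mM HEPES pH 7.5, 3 mM MgCl2, 100 mM NaCl, 1 mM EGTA, 0.04% CHAPS, 2 mM TCEP, 0.01 mg/ml BGG); 10 nM enzyme; ATP 50 µM; values are averages of two independent experiments, each in duplicate.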

CYP1A2 = biological target: T2, CYP1A2 (Homo sapiens, UniProt P05177); experiment: Inhibition of CYP1A2 at 10 uM; type: ADME; how it was run: as §1
T2 sequence (P05177 whole entry): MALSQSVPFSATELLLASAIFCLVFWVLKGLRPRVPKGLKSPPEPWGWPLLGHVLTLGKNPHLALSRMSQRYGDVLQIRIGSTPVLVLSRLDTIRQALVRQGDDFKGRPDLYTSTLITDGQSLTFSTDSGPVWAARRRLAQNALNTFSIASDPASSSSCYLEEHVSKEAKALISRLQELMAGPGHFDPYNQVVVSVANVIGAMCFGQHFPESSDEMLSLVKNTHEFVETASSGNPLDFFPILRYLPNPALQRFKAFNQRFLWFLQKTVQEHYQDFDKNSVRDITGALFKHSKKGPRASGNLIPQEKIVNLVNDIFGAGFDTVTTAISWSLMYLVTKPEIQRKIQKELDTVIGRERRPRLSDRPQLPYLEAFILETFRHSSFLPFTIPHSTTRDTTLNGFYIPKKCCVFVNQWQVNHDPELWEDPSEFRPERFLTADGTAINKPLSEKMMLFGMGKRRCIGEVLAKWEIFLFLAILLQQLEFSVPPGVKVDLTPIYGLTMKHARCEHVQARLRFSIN

[10] = biological target: Ribosomal protein S6 kinase alpha-1 (Homo sapiens) (UniProt Q15418); experiment: Inhibition of RPS6KA1 at 5 to 10 uM
[11] = biological target: T3, Serine/threonine-protein kinase Sgk1 (Homo sapiens) (UniProt O00141); experiment: Inhibition of SGK1 at 5 to 10 uM
T3 sequence (whole entry): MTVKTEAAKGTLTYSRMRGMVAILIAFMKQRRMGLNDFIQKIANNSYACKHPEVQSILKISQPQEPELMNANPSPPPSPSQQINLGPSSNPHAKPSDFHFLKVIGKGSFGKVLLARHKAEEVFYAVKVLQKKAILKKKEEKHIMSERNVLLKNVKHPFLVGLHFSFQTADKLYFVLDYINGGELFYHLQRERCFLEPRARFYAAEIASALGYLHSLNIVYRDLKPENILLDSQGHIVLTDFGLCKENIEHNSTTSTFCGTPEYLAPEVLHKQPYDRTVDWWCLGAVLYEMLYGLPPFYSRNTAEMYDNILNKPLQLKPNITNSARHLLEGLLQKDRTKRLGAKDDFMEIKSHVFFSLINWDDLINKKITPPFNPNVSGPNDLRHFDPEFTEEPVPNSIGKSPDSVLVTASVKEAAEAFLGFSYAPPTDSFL

[12] = biological target: T1, PI3-kinase p110-alpha/p85-alpha; experiment: Inhibition of human PI3K p110alpha/p85alpha; type: protein-complex assay; conditions: read-out: Ki(app)
[13] = Metabolic stability in mouse liver microsomes assessed as compound remaining at 1 uM after 30 mins
CYP2D6 = CYP2D6 (Homo sapiens, UniProt P10635); experiment: Inhibition of CYP2D6 at 10 uM; type: ADME; how it was run: as §1
[14] = Metabolic stability in human liver microsomes assessed as compound remaining at 1 uM after 30 mins
CYP3A4 = CYP3A4 (Homo sapiens, UniProt P08684); experiment: Inhibition of CYP3A4 at 10 uM; type: ADME; how it was run: as §1
CYP2C19 = CYP2C19 (Homo sapiens, UniProt P33261); experiment: Inhibition of CYP2C19 at 10 uM; type: ADME; how it was run: as §1
[15] = biological target: Casein kinase I isoform alpha (Homo sapiens) (UniProt P48729); experiment: Inhibition of CK1alpha1 at 5 to 10 uM

| Compound | inhibition [1] | Ki [2] | inhibition [3] | Ki [4] | Ratio Ki(app) (Homo sapiens) | inhibition [5] | inhibition [6] | inhibition [7] | Ki (PI3K p110 beta/p85 alpha) | inhibition [8] | IC50 [9] | inhibition [10] | inhibition [11] | Ki [12] | inhibition [15] | also measured |
| --- | --- | --- | --- | --- | --- | --- | --- | --- | --- | --- | --- | --- | --- | --- | --- | --- |
| CS(=O)(=O)N1CCN(Cc2cn3c(Cl)c(-c4cccc5[nH]ncc45)nc(N4CCOCC4)c3n2)CC1 | < 50% | 0.065 µM | 50% | > 0.5 µM | 3.2 | < 50% | < 50% | < 50% | > 0.5 µM | < 50% | 0.145 µM | < 50% | < 50% | 0.21 µM | < 50% | inhibition at 10 µM (CYP2C9): < 25%; inhibition at 10 µM (CYP1A2): < 25%; remaining at 0.5 h, 1 µM [13]: 28%; inhibition at 10 µM (CYP2D6): < 25%; remaining at 0.5 h, 1 µM [14]: 35%; inhibition at 10 µM (CYP3A4): < 25%; inhibition at 10 µM (CYP2C19): < 25% |
| CS(=O)(=O)N1CCN(Cc2cn3cc(-c4cccc5[nH]ncc45)nc(N4CCOCC4)c3n2)CC1 | < 50% | – | 50% | > 0.5 µM | – | < 50% | < 50% | < 50% | > 0.5 µM | < 50% | – | < 50% | < 50% | – | < 50% | inhibition at 10 µM (CYP2C9): < 25%; inhibition at 10 µM (CYP1A2): < 25%; remaining at 0.5 h, 1 µM [13]: 32%; inhibition at 10 µM (CYP2D6): < 25%; remaining at 0.5 h, 1 µM [14]: 48%; inhibition at 10 µM (CYP3A4): < 25%; inhibition at 10 µM (CYP2C19): < 25% |
| O=C(NCCN1CCOCC1)c1cn2cc(-c3cccc4[nH]ncc34)nc(N3CCOCC3)c2n1 | < 50% | 0.0065 µM | 50% | > 0.5 µM | 10 | < 50% | < 50% | < 50% | > 0.5 µM | < 50% | – | < 50% | < 50% | 0.065 µM | < 50% | – |
| CS(=O)(=O)N1CCN(Cc2cn3c(C#N)c(-c4cccc5[nH]ncc45)nc(N4CCOCC4)c3n2)CC1 | < 50% | 0.043 µM | 50% | > 0.5 µM | 9.5 | < 50% | < 50% | < 50% | > 0.5 µM | < 50% | 0.194 µM | < 50% | < 50% | 0.41 µM | < 50% | – |
| CN(C)CCCNC(=O)c1cn2cc(-c3cccc4[nH]ncc34)nc(N3CCOCC3)c2n1 | < 50% | 0.0036 µM | 50% | > 0.5 µM | 12.2 | < 50% | < 50% | < 50% | > 0.5 µM | < 50% | 0.035 µM | < 50% | < 50% | 0.044 µM | < 50% | – |
| COCCCNC(=O)c1cn2cc(-c3cccc4[nH]ncc34)nc(N3CCOCC3)c2n1 | < 50% | 0.0028 µM | 50% | > 0.5 µM | 21.4 | < 50% | < 50% | < 50% | > 0.5 µM | < 50% | 0.031 µM | < 50% | < 50% | 0.06 µM | < 50% | – |
| CNC(=O)c1cn2cc(-c3cccc4[nH]ncc34)nc(N3CCOCC3)c2n1 | < 50% | 0.0171 µM | 50% | > 0.5 µM | 6 | < 50% | < 50% | < 50% | > 0.5 µM | < 50% | – | < 50% | < 50% | 0.102 µM | < 50% | – |
| CS(=O)(=O)N1CCN(Cc2nc3c(N4CCOCC4)nc(-c4cccc5[nH]ncc45)cn3c2Br)CC1 | < 50% | 0.008 µM | 50% | > 0.5 µM | 10.8 | < 50% | < 50% | < 50% | > 0.5 µM | < 50% | 0.047 µM | < 50% | < 50% | 0.086 µM | < 50% | – |
